This is a sample that favours compounds with a hit; in the whole collection about 4.9% have one here.
STAT1 act = STAT1 signaling activation; AID 932; 200,000 compounds, 2.6% hits; NIH 3T3 STAT1-luciferase reporter, IFN-gamma, luminescence; 100% = IFN-gamma alone, no compound; activation (% of control), % at 5.5 µM;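 active = activation above the screen-wide mean activation plus 3 SD, cut at about 130% in these data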;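 note: raw ratio to IFN-gamma control signal so 100% means no change and 0% no light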
NF-kB expr up = raises NF-kB expression in human neuronal cells. NF-kB reporter expression; hits give high values. fold change at 12.5 µM. 190,000 compounds, 1.6% hits; in the data active = fold change above about 3.3
STAT1 inh = inhibitors of IFN-gamma induced STAT1 signaling | NIH 3T3 STAT1-luciferase reporter, luminescence | inhibition, % at 5.5 µM | 200,000 compounds, 0.35% hits;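 active = inhibition above a set limit, the mean inhibition across all tested compounds plus 3 SD, cut at about 34% in these data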;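 note: 0% = IFN-gamma with DMSO and 100% = IFN-gamma with 300 µM nifuroxazide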
APP 5'UTR act = APP 5'UTR luciferase reporter activation; SH-SY5Y APP 5'UTR luciferase reporter, luminescence; zero percent = DMSO vehicle wells; activation, % at 2 µM; 190,000 compounds, 1% hits; AID 1276;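 active = activation above a set limit, based on mean plus 3 SD of controls, cut at about 140% in these data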
STAT3 act = STAT3 signaling activation | U3A cells, IL-6 STAT3-luciferase reporter, luminescence; 100% = signal with IL-6 EC80 alone | activation (% of control), % at 5.6 µM | 190,000 compounds, 0.91% hits;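 active = activation above the screen-wide mean of compound activation plus 3 SD, cut at about 130% in these data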;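 note: 0% = background luminescence of wells with medium and substrate only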
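System – human U3A cells carrying STAT3-luciferase construct · Probe or stimulus – Interleukin-6, 33 ng/mL · Schedule – compound 1 h, then IL-6 6 h at 37 °C · Signal – luminescence from STAT3-driven luciferase reporter · Evaluation – percent of IL-6-only median luminescence · Benchmarks – IL-6-only high control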
STAT3 blocker = STAT3 signaling inhibition | 190,000 compounds, 0.89% hits | inhibition, % at 5.5 µM | AID 862 | U3A cells, IL-6 STAT3-luciferase reporter, luminescence; host cell line lacks STAT1;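 active = inhibition above the mean inhibition across all screened compounds plus 3 SD, cut at about 44% in these data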;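 note: 0% = DMSO only wells and 100% = 100 µM nifuroxazide control wells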
An asterisk follows results filed as active; . = no result shown.

SMILES	STAT1 act	NF-kB expr up	STAT1 inh	APP 5'UTR act	STAT3 act	STAT3 blocker
CC(C(=O)Nc1ccc(S(N)(=O)=O)cc1)N1CCc2ccccc21 (configuration not stated)	95.6	1.09	3.3	15.0	103.2	-2.6
CC(C)c1ccc(C(=O)NC2=NCCS2)cc1	145.3*	1.05	-51.7	167.3*	71.8	34.1
Cn1c2ccccc2c(=O)c2c(=O)n(-c3ccccc3)c(C3CCCCC3)nc21	100.0	1.08	0.0	10.5	134.3*	-45.2
C/C(=N\Nc1cccc2cccnc12)c1ccc(N)cc1	111.4	2.27	-14.4	197.7*	101.2	9.2
Cc1ccc(-n2c3c(c(=O)[nH]c2=O)C(NS(=O)(=O)c2ccc(Cl)cc2)(C(F)(F)F)C(=O)N3)cc1 (configuration not stated)	91.5	1.28	9.4	-3.0	96.0	4.0
COc1ccc(/C(N)=N/OC(=O)c2ccco2)cc1	49.5	0.96	53.3*	182.5*	55.7	56.8*
O=c1c2ccccc2nc2ccc(NCc3cccs3)nn12	123.3	3.42*	-27.9	121.7	94.3	12.7
Cc1ccc(C(=O)CSc2nnc(N)s2)c(C)c1	136.9*	1.84	-39.7	67.1	101.2	7.9
CSc1ccc(/C=C/C(=O)c2ccc(NC(=O)C(C)C)cc2)cc1	99.7	1.1	0.3	7.3	93.7	13.7
CCn1ncc(C(=O)Nc2cccc(Cl)c2)c1C	143.5*	2.39	-47.4	86.2	115.4	-17.1
Cc1ccc(OCC(=O)c2cc(C)n(Cc3cccs3)c2C)c([N+](=O)[O-])n1	59.0	0.51	42.6*	2.4	60.2	51.7*
CCOC(=O)N1CCN(C(=O)c2ccc(Oc3ccc([N+](=O)[O-])cc3)cc2)CC1	82.6	0.93	17.2	60.9	94.7	10.0
O=C(NN1CCN(Cc2ccccc2)CC1)c1ccc(N2CCOCC2)c([N+](=O)[O-])c1	95.0	1	4.3	-22.5	101.1	0.3
CCOc1ccc(NC(=O)N2CCC(c3ccc(C)cc3)C2)cc1 (configuration not stated)	104.5	1.26	-5.0	7.5	93.4	11.7
COc1ccc(N2CCN(C(=O)CSc3nnc4n3C(C)(C)Cc3ccccc3-4)CC2)cc1	97.6	0.48	2.6	-11.6	94.7	10.7
Cc1csc(SCC(=O)NC(=O)C2CCCCC2)n1	106.0	1.28	-7.1	139.0*	107.2	-6.3
Cc1ccc(NCc2ccc(O)c3ncccc23)cc1	106.6	1.35	-8.9	7.2	100.0	2.3
C/C=C/C(=O)OCC(=O)Nc1ccc(SC(F)F)cc1	98.0	1.02	0.7	-14.3	97.5	9.5
COc1ccc(NC(=O)C(Cl)=C(Cl)Cl)cn1	96.6	1.86	4.2	-29.6	102.4	-2.3
Cc1ccc(C(=O)NC(=S)NCC2CCCO2)cc1 (configuration not stated)	128.6*	2.54	-31.7	31.1	92.3	15.2
C/C(=N\NC(=O)c1nn(C)cc1Br)c1ccc(NC(=O)c2ccncc2)cc1	131.3*	1.39	-35.1	9.7	104.1	-7.3
CCOC(=O)c1cnc(Nc2nc3ccccc3o2)nc1C	58.7	3.47*	45.0*	104.4	20.6	96.3*
CCOC(=O)c1cn(CC(=O)Nc2ccc(OC)cc2OC)nn1	91.8	1.07	8.1	19.1	93.6	17.8
CC(C)CCNC(=O)CCn1c(=S)oc2ccccc21	100.7	1.3	-1.7	-8.8	99.0	8.1
Fc1ccc(-c2ccc(Nc3cccc(F)c3)nn2)cc1	143.7*	1.71	-49.5	56.4	91.2	16.8
SMILES	STAT1 act	NF-kB expr up	STAT1 inh	APP 5'UTR act	STAT3 act	STAT3 blocker
Cc1ccc(C(=O)N/N=C/c2ccc3c(c2)OCO3)o1	137.5*	2	-42.4	34.9	131.3	-30.0
Clc1ccc(Nc2nc(-c3ccncc3)cs2)cc1	136.9*	.	-42.0	2.0	122.7	-23.1
CC(C)C(=O)Nc1nc2ccc(S(C)(=O)=O)cc2s1	103.2	1.68	-5.4	-5.8	100.4	1.9
CC(CCc1ccccc1)NC(=O)COC(=O)c1ccccc1O (configuration not stated)	96.0	1.27	3.3	6.7	107.9	-8.5
CN(C)/C=C1/N=C(c2ccccc2)OC1=O	106.1	1.41	-6.6	-6.4	86.2	21.3
COc1ccc(C(=O)/C=C/c2ccc(O)cc2)c(O)c1CC=C(C)C	99.3	5*	0.8	-0.9	95.1	3.0
COCCNC(=O)c1cc2c(-c3ccccc3F)nn(C)c2s1	100.5	1.17	-2.4	32.5	90.6	15.4
Cc1cc(C)c(C#N)c(SCC(=O)Nc2ccccc2C)n1	97.0	1.39	3.8	10.1	97.2	5.4
Cc1nc2cc(NCc3ccccc3O)ccc2n1Cc1ccccc1	108.4	1.36	-10.8	22.7	107.8	-4.3
COc1ccccc1C(=O)NNC(=O)c1cccc(Cl)c1	127.2	3.62*	-31.4	141.7*	83.9	22.7
CCOc1ccc(NC(=S)Nc2ccc(OCC)cc2)cc1	96.7	0.92	1.9	0.3	97.2	7.6
Cc1ccc(C(=O)O/N=C2\CCCc3ccccc32)cc1	134.7*	1.6	-38.5	-4.2	103.6	1.5
COc1cc(/C=N/NC(=O)Nc2ccccc2)ccc1OC(C)=O	141.8*	2.01	-47.5	39.5	118.2	-18.7
COc1ccc(NC(=O)CSc2nnc(-c3cccs3)n2C)cc1OC	94.9	0.99	3.8	2.0	94.6	10.7
Cc1ccc(N2C(=O)N(CC(=O)NCc3ccccc3Cl)C(=O)C2C)cc1 (configuration not stated)	103.4	0.97	-4.4	4.7	101.8	0.2
Cc1ccc(/C=N/n2c(C)nnc2C)o1	107.3	1.12	-8.0	17.9	101.0	-6.4
COc1ccc(N/C=C2\CCc3ccccc3C2=O)cc1	28.1	1.79	76.0*	155.7*	25.2	90.3*
COc1cc(/C=N/N=C(\N)c2nonc2N)ccc1O	129.8*	1.13	-33.8	24.4	88.5	19.2
CSc1ccc(C(=O)/C=C/c2ccc(N)cc2)cc1	113.5	10*	-15.1	116.8	97.6	5.5
Cc1ccc(CNC(=O)C(=O)Nc2nccs2)cc1	103.5	1.43	-4.8	10.9	101.9	5.0
O=C(CCc1nnc(-c2ccccc2)o1)NC1CCCCC1	130.5*	1.85	-35.2	23.3	106.1	-4.8
CS(=O)(=O)c1ccc(C(=O)OCc2nnc(-c3ccc(Cl)cc3)o2)cc1[N+](=O)[O-]	86.8	8.39*	14.1	-18.7	92.6	11.3

Screening data: PubChem BioAssay, several laboratories
